Measurements taken from ChEMBL document CHEMBL4052603, “Branimycins B and C, Antibiotics Produced by the Abyssal Actinobacterium Pseudonocardia carboxydivorans M-227” (2017).
≈ marks a conversion by molar mass, not a printed value.

What was measured:
Format in all cases: functional
[1] = system: Staphylococcus aureus; assay: Antibacterial activity against Staphylococcus aureus ATCC 43300 by CLSI method
[2] = system: Staphylococcus aureus; assay: Antibacterial activity against methicillin-sensitive Staphylococcus aureus MB2865 by CLSI method
Outline: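 MSSA MB2865 tested with diluted inoculum mixed with medium (LB or BHI) plus compound dilution. Twofold serial dilutions from 160 to 0.31 μg/mL, in triplicate. Penicillin G (0.312 to 0.039 μg/mL) was the positive control and amphotericin B (16 to 0.25 μg/mL) the negative control.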

[3] = system: Streptococcus pyogenes; assay: Antibacterial activity against Streptococcus pyogenes 81293 by CLSI method
Outline: (§1)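 CLSI procedure on Mueller-Hinton agar, supplemented per CLSI conditions for S. pneumoniae, S. pyogenes and N. meningitidis.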

[4] = system: Mycobacterium tuberculosis; assay: Antibacterial activity against Mycobacterium tuberculosis MDR-2 by CLSI method
Outline: (§2)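 Agar proportion method for slowly growing mycobacteria on Middlebrook 7H10 agar supplemented with 10% OADC and 0.5% glycerol.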

[5] = system: Enterococcus faecium; assay: Antibacterial activity against Enterococcus faecium 10701 by CLSI method
Outline: (§3)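 CLSI susceptibility testing on Mueller-Hinton agar; clinical isolates came from patients with infections.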

[6] = system: Neisseria meningitidis; assay: Antibacterial activity against Neisseria meningitidis 71327 by CLSI method; outline: as §1
[7] = system: Klebsiella pneumoniae; assay: Antibacterial activity against Klebsiella pneumoniae ATCC 700603 by CLSI method
[8] = system: Staphylococcus aureus; assay: Antibacterial activity against Staphylococcus aureus ATCC 6538P by CLSI method; outline: as §3
[9] = system: Micrococcus luteus; assay: Antibacterial activity against Micrococcus luteus ATCC 14452 by CLSI method; outline: as §3
[10] = system: Haemophilus influenzae; assay: Antibacterial activity against Haemophilus influenzae ATCC 49247 by CLSI method
[11] = system: Acinetobacter baumannii; assay: Antibacterial activity against Acinetobacter baumannii MB5973 after 20 hrs by spectrophotometric method; settings: MB5973, 20 h
[12] = system: Mycobacterium tuberculosis; assay: Antibacterial activity against Mycobacterium tuberculosis H37Rv by CLSI method; outline: as §2
[13] = system: Enterococcus faecalis; assay: Antibacterial activity against Enterococcus faecalis ATCC 51299 by CLSI method; outline: as §3
[14] = system: Pseudomonas aeruginosa; assay: Antibacterial activity against Pseudomonas aeruginosa PAO1 after 20 hrs by spectrophotometric method; settings: PAO1, 20 h
[15] = system: Streptococcus pneumoniae; assay: Antibacterial activity against Streptococcus pneumoniae 64412 by CLSI method; outline: as §1
[16] = system: Enterococcus faecalis; assay: Antibacterial activity against Enterococcus faecalis ATCC 29212 by CLSI method; outline: as §3
[17] = system: Bacteroides fragilis; assay: Antibacterial activity against Bacteroides fragilis 61592 by CLSI method
[18] = system: Mycobacterium tuberculosis; assay: Antibacterial activity against Mycobacterium tuberculosis MDR-1 by CLSI method; outline: as §2
[19] = system: Clostridium perfringens; assay: Antibacterial activity against Clostridium perfringens 103281 by CLSI method
[20] = system: Bacteroides fragilis; assay: Antibacterial activity against Bacteroides fragilis ATCC 25285 by CLSI method
[21] = system: Escherichia coli; assay: Antibacterial activity against Escherichia coli ESS by CLSI method; outline: as §3
[22] = system: Haemophilus influenzae; assay: Antibacterial activity against Haemophilus influenzae 10996 by CLSI method; outline: as §3
[23] = system: Staphylococcus aureus; assay: Antibacterial activity against Staphylococcus aureus ATCC 25923 by CLSI method; outline: as §3
[24] = system: Corynebacterium urealyticum; assay: Antibacterial activity against Corynebacterium urealyticum 1492 by CLSI method
Outline: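 CLSI procedure on trypticasein soy agar with 5% sheep blood.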

[25] = system: Escherichia coli; assay: Antibacterial activity against Escherichia coli MB2884 after 20 hrs by spectrophotometric method; settings: MB2884, 20 h
[26] = system: Staphylococcus aureus; assay: Antibacterial activity against methicillin-resistant Staphylococcus aureus MB5393 by CLSI method
Outline: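 Broth microdilution: 90 μL diluted inoculum plus 8.4 μL medium (LB or BHI) and 1.6 μL compound dilution. Compounds tested as 2-fold serial dilutions from 160 to 0.31 μg/mL, in triplicate. Vancomycin (32 to 4 μg/mL) served as positive control and amphotericin B (16 to 0.25 μg/mL) as negative control.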

[27] = system: Enterococcus faecalis; assay: Antibacterial activity against Enterococcus faecalis 10544 by CLSI method; outline: as §3
[28] = system: Staphylococcus aureus; assay: Antibacterial activity against Staphylococcus aureus 11497 by CLSI method; outline: as §3

## COC[C@H]1[C@@H](O)[C@@H]2O[C@@]34/C(C)=C/[C@@H](C)[C@@H]([C@H](O)CO)OC(=O)[C@H](COC)[C@H]3C=C[C@@H]2[C@H]4[C@@H]1O
[1]
  MIC: > 64 µg/mL
[2]
  MIC: 80 µg/mL (≈ 171 µM)
[3]
  MIC: > 128 µg/mL
[4]
  MIC: > 32 µg/mL
[5]
  MIC: > 64 µg/mL
[6]
  MIC: 64 µg/mL (≈ 137 µM)
[7]
  MIC: > 80 µg/mL
[8]
  MIC: 32 µg/mL (≈ 68.3 µM)
[9]
  MIC: 16 µg/mL (≈ 34.1 µM)
[10]
  MIC: > 64 µg/mL
[11]
  MIC: > 80 µg/mL
[12]
  MIC: > 32 µg/mL
[13]
  MIC: > 64 µg/mL
[14]
  MIC: > 80 µg/mL
[15]
  MIC: > 128 µg/mL
[16]
  MIC: > 64 µg/mL
[17]
  MIC: > 128 µg/mL
[18]
  MIC: > 32 µg/mL
[19]
  MIC: 16 µg/mL (≈ 34.1 µM)
[20]
  MIC: 128 µg/mL (≈ 273 µM)
[21]
  MIC: 128 µg/mL (≈ 273 µM)
[22]
  MIC: > 64 µg/mL
[23]
  MIC: 64 µg/mL (≈ 137 µM)
[24]
  MIC: 16 µg/mL (≈ 34.1 µM)
[25]
  MIC: > 80 µg/mL
[26]
  MIC: 20 to 40 µg/mL (≈ 42.7 to 85.4 µM)
[27]
  MIC: 64 µg/mL (≈ 137 µM)
[28]
  MIC: > 64 µg/mL

## COC[C@H]1C(=O)O[C@H]([C@H](O)CO)[C@H](C)/C=C(\C)[C@@]23O[C@H]4[C@H](O)[C@H](C)[C@@H](O)[C@@H]2[C@H]4C=C[C@H]13
[1]
  MIC: > 64 µg/mL
[2]
  MIC: > 160 µg/mL
[3]
  MIC: > 128 µg/mL
[4]
  MIC: > 32 µg/mL
[5]
  MIC: > 64 µg/mL
[6]
  MIC: 32 µg/mL (≈ 73 µM)
[7]
  MIC: > 80 µg/mL
[8]
  MIC: > 128 µg/mL
[9]
  MIC: 1 µg/mL (≈ 2.28 µM)
[10]
  MIC: 32 µg/mL (≈ 73 µM)
[11]
  MIC: > 80 µg/mL
[12]
  MIC: > 32 µg/mL
[13]
  MIC: > 64 µg/mL
[14]
  MIC: > 80 µg/mL
[15]
  MIC: > 128 µg/mL
[16]
  MIC: > 64 µg/mL
[17]
  MIC: 128 µg/mL (≈ 292 µM)
[18]
  MIC: > 32 µg/mL
[19]
  MIC: 32 µg/mL (≈ 73 µM)
[20]
  MIC: 32 µg/mL (≈ 73 µM)
[21]
  MIC: 64 µg/mL (≈ 146 µM)
[22]
  MIC: > 64 µg/mL
[23]
  MIC: > 64 µg/mL
[24]
  MIC: 8 µg/mL (≈ 18.2 µM)
[25]
  MIC: > 80 µg/mL
[26]
  MIC: > 160 µg/mL
[27]
  MIC: > 64 µg/mL
[28]
  MIC: > 64 µg/mL
